This note sets out measurements from ChEMBL document CHEMBL3593164, “Rational Design and Synthesis of Thioridazine Analogues as Enhancers of the Antituberculosis Therapy” (J Med Chem, 2015).

Series [1] has as its system Mycolicibacterium smegmatis. Put plainly: Antimycobacterial activity against Mycobacterium smegmatis MC2 155 after 3 days by broth microdilution method. The format is functional. The settings on record: str. MC2 155, 72 h. The method in brief:
(§1)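 Growth inhibition of M. smegmatis mc²155 (ATCC700084) or M. tuberculosis H37Rv (ATCC27294) determined by broth microdilution; MIC in µg/mL. Where no exact MIC was reachable, the highest concentration technically testable is reported as a lower bound.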
For orientation: Broth dilution looks for growth in wells or tubes with falling amounts of substance.

Series [2] relates to PBMC. Put plainly: Cytotoxicity against human PBMC assessed as cell viability after 3 days by AlamarBlue assay. The note with it: 72 h. The format is cell-based. Background: The colour change of resazurin is a common sign of viable cells or microbes.
In series [3] the test system is Mycolicibacterium smegmatis MC2 155.
Series [4] deals with Mycobacterium tuberculosis. The series is described as follows: Antimycobacterial activity against Mycobacterium tuberculosis H37Rv after 3 days by broth microdilution method. The format is functional. The note with it: 72 h. The method in brief:
as §1

The subject of series [5] is Mycobacterium tuberculosis. Put plainly: Antimycobacterial activity against Mycobacterium tuberculosis H37Rv infected in human monocyte-derived macrophages assessed as reduction of colony forming unit at 16 ug/ml after 3 weeks by broth microdilution method in presence of 0.05 ug/ml of isoniazid. The series is classed as functional, organism-based. The method in brief: (§2)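 Human monocyte-derived macrophages infected with M. tuberculosis H37Rv; each compound added at a concentration giving ≥90% macrophage viability over 3 days of treatment, alone or combined with INH or RIF at a non-antibiotic inhibitory concentration. The read-out was intracellular killing.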

For series [6], the system named is Mycobacterium tuberculosis. Put plainly: Antimycobacterial activity against Mycobacterium tuberculosis H37Rv infected in human monocyte-derived macrophages assessed as reduction of colony forming unit at 16 ug/ml after 3 weeks by broth microdilution method in presence of 0.5 ug/ml of rifampin. The format is functional, organism-based. The method in brief: as §2

Series [7] relates to Mycobacterium tuberculosis. The series is described as follows: Antimycobacterial activity against Mycobacterium tuberculosis H37Rv infected in human monocyte-derived macrophages assessed as reduction of colony forming unit at 0.078 ug/ml after 3 weeks by broth microdilution method in presence of 0.05 ug/ml of isoniazid. The series is classed as functional, organism-based. The method in brief:
as §2

Series [8] deals with Mycobacterium tuberculosis. The series is described as follows: Antimycobacterial activity against Mycobacterium tuberculosis H37Rv infected in human monocyte-derived macrophages assessed as reduction of colony forming unit at 0.078 ug/ml after 3 weeks by broth microdilution method in presence of 0.5 ug/ml of rifampin. The series is classed as functional, organism-based. The method in brief: as §2

For series [9], the system named is Mycobacterium tuberculosis. Put plainly: Antimycobacterial activity against Mycobacterium tuberculosis H37Rv infected in human monocyte-derived macrophages assessed as reduction of colony forming unit at 1.25 ug/ml after 3 weeks by broth microdilution method in presence of 0.05 ug/ml of isoniazid. The format is functional, organism-based. The method in brief:
as §2

In series [10] the test system is Mycobacterium tuberculosis. The series is described as follows: Antimycobacterial activity against Mycobacterium tuberculosis H37Rv infected in human monocyte-derived macrophages assessed as reduction of colony forming unit at 1.25 ug/ml after 3 weeks by broth microdilution method in presence of 0.5 ug/ml of rifampin. The series is classed as functional, organism-based. The method in brief: as §2

The subject of series [11] is Mycobacterium tuberculosis. The series is described as follows: Antimycobacterial activity against Mycobacterium tuberculosis H37Rv infected in human monocyte-derived macrophages assessed as reduction of colony forming unit at 40 ug/ml after 3 weeks by broth microdilution method in presence of 0.05 ug/ml of isoniazid. The series is classed as functional, organism-based. The method in brief: as §2

Series [12] concerns Mycobacterium tuberculosis. Put plainly: Antimycobacterial activity against Mycobacterium tuberculosis H37Rv infected in human monocyte-derived macrophages assessed as reduction of colony forming unit at 40 ug/ml after 3 weeks by broth microdilution method in presence of 0.5 ug/ml of rifampin. The series is classed as functional, organism-based. The method in brief:
as §2

The test system of series [13] is Mycobacterium tuberculosis. Put plainly: Antimycobacterial activity against Mycobacterium tuberculosis H37Rv infected in human monocyte-derived macrophages assessed as reduction of colony forming unit at 16 ug/ml after 3 weeks by broth microdilution method. The format is functional, organism-based. The method in brief: as §2
Series [14] deals with Mycobacterium tuberculosis. The series is described as follows: Antimycobacterial activity against Mycobacterium tuberculosis H37Rv infected in human monocyte-derived macrophages assessed as reduction of colony forming unit at 0.078 ug/ml after 3 weeks by broth microdilution method. The series is classed as functional, organism-based. The method in brief: as §2
Series [15] has as its system Mycobacterium tuberculosis. The series is described as follows: Antimycobacterial activity against Mycobacterium tuberculosis H37Rv infected in human monocyte-derived macrophages assessed as reduction of colony forming unit at 1.25 ug/ml after 3 weeks by broth microdilution method. The format is functional, organism-based. The method in brief:
as §2

The test system of series [16] is Mycobacterium tuberculosis. The series is described as follows: Antimycobacterial activity against Mycobacterium tuberculosis H37Rv infected in human monocyte-derived macrophages assessed as reduction of colony forming unit at 40 ug/ml after 3 weeks by broth microdilution method. The format is functional, organism-based. The method in brief: as §2
Series [17] can be described thus: Ratio of thioridazine IC50 to compound IC50 for human PBMC. The format is ADME, cell-based. The settings on record: PBMC (peripheral blood mononuclear cells), read-out: Ratio IC50.

Converted amounts (≈) assume the structure as drawn. The source made the active and inactive calls. No cut-off for these calls is given here.

Regarding `CN1CCCCC1CCn1c2ccccc2c(=O)c2ccccc21` (configuration not stated), inhibition of growth in [1] (MIC) required 64 µg/mL (≈ 200 µM). Moreover, the IC50 (as a rule, the point on the concentration scale where inhibition reaches its midpoint) in series [2] worked out at 2.37 µM. In series [3], this compound yielded an RFU of 0.94.

For `CN1CCCCC1CCN(c1ccccc1)c1ccccc1` (racemic), the minimum inhibitory concentration (MIC) (in general, the lowest concentration found to suppress growth) in [1] was greater than 64 µg/mL. In addition, in series [3], the RFU turned out to be 0.61.

In series [1], `Cc1c(Cc2ccccc2)c(=O)n2c3ccccc3n(CCC3CCCCN3C)c2c1C#N` (racemic) returned a minimum inhibitory concentration (MIC) greater than 64 µg/mL. Further, the RFU in series [3] worked out at 0.66.

As to `COc1ccc(N(CCC2CCCCN2C)c2ccccc2)cc1OC` (racemic), inhibition of growth in series [1] (MIC) required 256 µg/mL (≈ 722 µM). Moreover, the RFU in [3] is 0.76.

Turning to `c1ccc2c(c1)c1ccccc1n2CCN1CCCCC1`, the MIC in series [1] was greater than 256 µg/mL. The RFU in series [3] is 0.08.

For `COc1ccc(CCN(C)CCCC(C#N)(c2ccc(OC)c(OC)c2)C(C)C)cc1OC` (configuration not stated) [VERAPAMIL], the MIC in series [1] came to 800 µg/mL (≈ 1760 µM); in series [4] it was 512 µg/mL (≈ 1130 µM). Further, in series [2], the IC50 stood at 117 µM.

For the compound `CN1CCCCC1CCn1cnc2ccccc21` (racemic), the result in series [5], in [6], in series [7], in [8], in [9] and in [10] was Active. Besides, the result in series [11], in series [12], in series [13], in [14], in [15] and in series [16] was Active. Also, the minimal inhibitory concentration (MIC) in series [1] and in series [4] was greater than 256 µg/mL in each case. Also, the half-maximal inhibitory concentration (IC50) in series [2] worked out at 702 µM. For the same compound, in series [3], the RFU turned out to be 15.3.

`CN1CCCCC1CCn1c(C(=O)NC23CC4CC(CC(C4)C2)C3)cc2cc(Cl)ccc21` (mixture of isomers): in [1], the MIC was greater than 256 µg/mL. Moreover, in series [3], the RFU was found to be 0.17.

The compound `COc1ccc(C(C#N)(CCC2CCCCN2C)C(C)C)cc1OC` (mixture of isomers) showed an MIC in [1] greater than 256 µg/mL. Moreover, the RFU in series [3] stood at 0.72.

With `CN1CCCCC1CCn1c2ccccc2c2ccccc21` (racemic), the outcome in [5], in [6], in [7], in series [8], in series [9] and in series [10] was Active. In addition, the outcome in [11], in series [12], in series [13], in series [14], in [15] and in series [16] was Active. Also, the MIC was 256 µg/mL (≈ 875 µM) in [1] and 128 µg/mL (≈ 438 µM) in [4]. Moreover, the IC50 in [2] is 30 µM. In series [17], the selectivity ratio was 2. The compound also showed an RFU in series [3] of 0.95.

`CN1CCCCC1CCn1ccc2ccc(Br)cc21` (racemic): the outcome in [5], in series [6], in [7], in [8], in series [9] and in series [10] was Active. Also, the result in [11], in series [12], in series [13], in series [14], in series [15] and in [16] was Active. The MIC in series [1] is 64 µg/mL (≈ 199 µM); in series [4], greater than 256 µg/mL. Besides, the half-maximal inhibitory concentration (IC50) in series [2] was found to be 32.5 µM. The selectivity ratio in [17] was 2. In series [3], this compound yielded an RFU of 0.81.

As to `COc1ccc(N(CCC2CCCCN2C)C(C)C)cc1OC` (racemic), the outcome in series [5], in [6], in [7], in series [8], in series [9] and in [10] was Active. Besides, the outcome in series [11], in [12], in series [13], in [14], in series [15] and in series [16] was Active. The MIC in [1] and in [4] was greater than 256 µg/mL throughout. Besides, in series [2], the IC50 was 265 µM. In series [3], this compound displayed an RFU of 1.17.

In the case of `CN1CCCCC1CCN1CCCC1` (racemic), the MIC in [1] was greater than 256 µg/mL. In series [3], this compound displayed an RFU of 0.39.

Turning to `c1ccc(CCn2c3ccccc3c3ccccc32)nc1`, the MIC in [1] is greater than 64 µg/mL. This compound also displayed an RFU in series [3] of -0.17.

`CSc1ccc2c(c1)N(CCC1CCCCN1C)c1ccccc1S2` (configuration not stated) [THIORIDAZINE]: the MIC in [1] turned out to be 30 µg/mL (≈ 81 µM); in series [4] it was 15 µg/mL (≈ 40.5 µM). For the same compound, the IC50 in series [2] amounted to 13.8 µM. In series [3], this compound yielded an RFU of 0.82.
